# According to PMC6467359 (Toxicological Research, 2019):
# Read-outs that look alike come from different tables or passages of the source.
# Legend:
# [1] = tested on: ovarian cancer cell line A2780; conditions: read-out: half maximal inhibitory concentration (IC50); A2780 ref 9; cited from earlier work
# WI-38 cells = experiment: MTT assay of cell viability, WI-38 lung fibroblasts; type: cell-based, human; conditions: for IC50: read-out: IC50 value, WI-38 cells
# Method in brief: (§1)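 Untransformed human fibroblasts (CCD-986Sk skin, WI-38 lung) in MEM with 10% FCS were seeded at 1 × 10^4 cells/well, cultured overnight, then exposed to graded concentrations, or to 0.1% DMSO control, for 24 hr at 37°C, 5% CO2. MTT was added for 3 hr, formazan was dissolved in DMSO, and A560 was read. Survival was expressed relative to control, and IC50 was taken from the viability-versus-concentration plot; three independent repeats.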
# SKOV-3 cells [2] = experiment: Cell imaging; type: cell-based, human; conditions: for morphological change of treated SKOV-3 cells: 48 hr, 200× magnification, α-mangostin 7.309 μM, apigenin 18.502 μM, doxorubicin 0.431 μM
# CCD-986Sk cells = experiment: MTT assay of cell viability, CCD-986Sk skin fibroblasts; type: cell-based, human; conditions: for toxicity to CCD-986Sk cells: 24 hr of exposure
# Method in brief: as §1
# SKOV-3 cells [3] = experiment: Cell cycle analysis by PI staining and flow cytometry; type: cell-based, human
# BCL2 = experiment: RT-qPCR transcript expression in SKOV-3 cells, BCL2; type: cell-based, human; conditions: SKOV-3, 24 hr, 18.502 μM, p < 0.01
# Method in brief: (§2)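 SKOV-3 cells were seeded at 5 × 10^5 in 5 mL flasks and treated for 24 hr in 0.1% DMSO (vehicle control). Total RNA was column-extracted. One-step SYBR RT-qPCR used 20 ng RNA and 0.4 μM each primer: RT at 42°C for 5 min, 95°C for 10 s, then 40 cycles of 95°C 10 s / 60°C 30 s, with melt-curve check. Expression was normalised to GAPDH and compared with control; three independent repeats, one-way ANOVA with Tukey test.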
# SKOV-3 cells [4] = experiment: MTT assay of cell viability and proliferation, SKOV-3; type: cell-based, human; conditions: for cytotoxicity to SKOV-3 cells relative to apigenin: ratio of IC50 values
# Method in brief: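 SKOV-3 cells were seeded at 5 × 10^3 cells/well in McCoy's 5A with 10% FCS, cultured overnight, then exposed to a range of concentrations, or to 0.1% DMSO control, for 24, 48 and 72 hr. MTT was added for 3 hr, formazan was dissolved in DMSO, and A560 was read. Viability was expressed relative to control, and IC50 was read from the plot of % viable cells versus concentration; three independent repeats.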
# caspase-9 = experiment: Caspase-9 colorimetric activity assay in treated SKOV-3 cells; type: cell-based, human; conditions: SKOV-3, 24 hr
# Method in brief: (§3)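 SKOV-3 cells (McCoy's 5A, 10% FCS, 37°C, 5% CO2) were seeded at 5 × 10^5 in 5 mL flasks overnight, then treated in 0.1% DMSO vehicle (DMSO-only control) for 12 and 24 hr. Cells were trypsinized and lysed on ice, and 100 μg protein was taken per well. Reactions used 10 mM DTT final and caspase-specific colorimetric substrate, 37°C for 1–2 hr, read at 400–405 nm. Done in triplicate.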
# caspase-3 = experiment: Caspase-3 colorimetric activity assay in treated SKOV-3 cells; type: cell-based, human; conditions: α-mangostin 7.309 μM
# Method in brief: as §3
# [5] = tested on: SKOV-3 ovarian cancer cells; conditions: 0.033–1.0 mg/mL, 24 hr of exposure ref 10; cited from earlier work
# ES2 ovarian cancer cells = conditions: 0.033–1.0 mg/mL, 24 hr of exposure ref 10; cited from earlier work
# COX2 = experiment: RT-qPCR transcript expression in SKOV-3 cells, COX2; type: cell-based, human; conditions: SKOV-3, 24 hr, 7.309 μM, p < 0.05
# Method in brief: as §2
# NFκB = experiment: RT-qPCR transcript expression in SKOV-3 cells, NFκB; type: cell-based, human; conditions: SKOV-3, 24 hr, 7.309 μM
# [6] = Homo sapiens, SK-OV-3, 24 h, read-out: IC50 value at an incubation time of 24 hr
# [7] = Homo sapiens, SK-OV-3, 48 h, read-out: IC50 value at an incubation time of 48 hr
# [8] = Homo sapiens, SK-OV-3, 72 h, read-out: IC50 value at an incubation time of 72 hr
smiles,measurement,setting,value
"CCCCCCCCC(OCCC(C)C)c1ccc2c(c1OC)/C(=N/O)C=C/C2=N\O (stereo not shown) [(1E,4E)-6-(1-(isopentyloxy)nonyl)-5-methoxynaphthalene-1,4-dione dioxime]",IC50,[1],8.26 ± 0.22 µM
O=c1cc(-c2ccc(O)cc2)oc2cc(O)cc(O)c12 [Apigenin],IC50,"WI-38 cells; Homo sapiens, WI-38, 24 h",36.9 ± 0.971 µM
same,concentration nontoxic to the cells,"WI-38 cells; WI-38, 24 hr",up to 27.753 μM
same,concentration that did not affect cell growth,"WI-38 cells; WI-38, 24 hr",1156 to 2313 nM
same,morphological change of treated SKOV-3 cells,SKOV-3 cells [2],Cell shrinkage
same,toxicity to CCD-986Sk cells,CCD-986Sk cells,nontoxic
same,cell survival,"CCD-986Sk cells; CCD-986Sk, 24 hr, 92.510 μM",70%
same,relative cell survival,"CCD-986Sk cells; CCD-986Sk, 24 hr, 1.156–55.506 μM",100%
same,cell cycle arrest (G2/M phase),"SKOV-3 cells [3]; SKOV-3, after 48 hr of exposure, 18.502 μM",likewise arrested the cells
same,BCL2 transcript expression level relative to control,BCL2,upregulation was significant
same,IC50,SKOV-3 cells [4]; [6],26.5 ± 6.02 µM
same,IC50,SKOV-3 cells [4]; [7],21.2 ± 5.25 µM
same,IC50,SKOV-3 cells [4]; [8],18.2 ± 3.1 µM
same,caspase-9 level (activity) vs control,caspase-9,statistically significant (p < 0.01)
"COc1cccc2c1C(=O)c1c(O)c3c(c(O)c1C2=O)C[C@@](O)(C(=O)CO)C[C@@H]3O[C@H]1C[C@H](N)[C@H](O)[C@H](C)O1 [Doxorubicin, reference compound]",IC50,"WI-38 cells; Homo sapiens, WI-38, 24 h",0.604 ± 0.156 µM
same,morphological change of treated SKOV-3 cells,SKOV-3 cells [2],some cell blebbing
same,toxicity to CCD-986Sk cells,CCD-986Sk cells,did not affect the growth
same,caspase-3 activity vs control,"caspase-3; SKOV-3, 24 hr, apigenin 18.502 μM, doxorubicin 0.431 μM",not significant
same,IC50,SKOV-3 cells [4]; [6],0.534 ± 0.084 µM
same,IC50,SKOV-3 cells [4]; [7],0.343 ± 0.023 µM
same,IC50,SKOV-3 cells [4]; [8],0.117 ± 0.008 µM
"CC(=O)OCON=[N+]([O-])NCC(C)C [O^2-(acetoxymethyl)-1-(iso-butylamino)diazen-1-ium-1,2-diolate]",effect on proliferation,[5],reduced the proliferation
same,effect on proliferation,ES2 ovarian cancer cells,reduced the proliferation
"CC(=O)OCO/N=[N+](\[O-])NC(C)C [O^2-(acetoxymethyl)-1-(isopropylamino)diazen-1-ium-1,2-diolate]",effect on proliferation,[5],reduced the proliferation
same,effect on proliferation,ES2 ovarian cancer cells,reduced the proliferation
COc1c(O)cc2oc3cc(O)c(CC=C(C)C)c(O)c3c(=O)c2c1CC=C(C)C [α-Mangostin],COX2 transcript expression level relative to control,COX2,upregulation was significant
same,IC50,"WI-38 cells; 24 hr of treatment, MTT",1.5 ± 0.464 µM
same,morphological change of treated SKOV-3 cells,SKOV-3 cells [2],mostly damaged
same,effect at the small-scale IC50 value in larger-scale cultures,"SKOV-3 cells [2]; SKOV-3, 5 × 10^5 cells in 5 mL, T25 flasks",not effective at all
same,concentration safe for CCD-986Sk skin fibroblasts,CCD-986Sk cells; 24 hr,less than 6.091 μM
same,"cytotoxicity in CCD-986Sk cells, fold less than in SKOV-3 cells",CCD-986Sk cells; 24 hr,about 4 fold
same,IC50,"CCD-986Sk cells; read-out: IC50 value, CCD-986Sk cells, 24 hr of treatment, MTT",9.8 ± 3.17 µM
same,caspase-3 activity vs control,"caspase-3; SKOV-3, 12 hr",significantly (p < 0.05) increased
same,cell cycle arrest,"SKOV-3 cells [3]; SKOV-3, after 24 hr of exposure, 7.309 μM",induced arrest at the G2/M phase
same,cytotoxicity to SKOV-3 cells relative to apigenin,SKOV-3 cells [4]; 24 hr,10.8 fold
same,cytotoxicity to SKOV-3 cells relative to apigenin,SKOV-3 cells [4]; 72 hr,5.9 fold
same,IC50,"SKOV-3 cells [4]; read-out: IC50 value at an incubation time of 24 hr, SKOV-3 cells, MTT, 24 hr",2.47 ± 0.338 µM
same,IC50,"SKOV-3 cells [4]; read-out: IC50 value at an incubation time of 48 hr, SKOV-3 cells, MTT, 48 hr",2.98 ± 0.054 µM
same,IC50,"SKOV-3 cells [4]; read-out: IC50 value at an incubation time of 72 hr, SKOV-3 cells, MTT, 72 hr",3.06 ± 0.349 µM
same,NFκB transcript expression level relative to control,NFκB,remained the same as in the control cells
